Data from the EternaBench riboswitch data.

Tested on: MS2 coat protein
Test: apparent Kd, MS2 coat protein; higher = weaker binding; RNA-MaP array
Outline: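 Incubations were done at room temperature with fluorescently labeled MS2 coat protein at 1.5 nM to 3 μM and designed RNAs transcribed on an Illumina sequencing chip from sequenced DNA templates, with or without input ligand. Apparent Kd is the median of binding curves fitted for each cluster. Designs with fewer than 10 measured clusters were excluded.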

[1] = designed as: OFF switch for flavin mononucleotide, no ligand
[2] = ligand present: flavin mononucleotide, designed as: OFF switch for flavin mononucleotide
[3] = designed as: ON switch for flavin mononucleotide, no ligand
[4] = ligand present: flavin mononucleotide, designed as: ON switch for flavin mononucleotide
[5] = designed as: ON switch for theophylline, no ligand
[6] = ligand present: theophylline, designed as: ON switch for theophylline
[7] = designed as: ON switch for tryptophan, no ligand
[8] = ligand present: tryptophan, designed as: ON switch for tryptophan

Sequence | apparent Kd [1] [nM] | apparent Kd [2] [nM] | apparent Kd [3] [nM] | apparent Kd [4] [nM] | further results
GACAAGACAGGAUAUACAUAUAUGUAGCACGAAGAGUUAAGACAUGAGGAUCACCCAUGUAGAAGGGUCAUAAA | 19.2 | 17.7 | – | – | –
UGAUCAGAACAGAAGGAGUAGUCUGCCUUGCUACUAGGAUAUGUUACAUGAGGAUCACCCAUGUGUUUAGGAUUGCCAUAAAGG | – | – | 13.1 | 9.08 | –
ACAUACGAACGAGGAUAUCUCCACAUGAGGAUCACCCAUGUUUGGGUCCGAUAGUAGCGUGCAAAAGAGAAGGCGUGUACAUCC | 22.8 | 25.5 | – | – | –
GCUAGCGGUAAGAAGGCAUAGACCAAAACUUCAUGAGGAUAUUAUUUGCGGCAUUCGCUCCAAGGACAUGAGGAUCACCCAUGU | – | – | 15.4 | 16.3 | –
UACGGAGCUCAGAAGGGACACUGCGGAGAUAUGUCAGGAUAUGACUUCUUAUCGUGUGGUGACAUGAGGAUCACCCAUGUGCUU | 209 | 338 | – | – | –
AUUUAGCAUAUACAUGAGGAUCACCCAUGUCUGAUACAUAGUAGAAGGCCCGUUAAGACAUACAGGGAGGAUAUACGUACAUGU | – | – | 49 | 9.85 | –
GCUCAGGAAGGAUAUACUGAAGCUAACAUGAGGAUCACCCAUGUCCUAGGUAAGUAUCUGGUAGAAGGUCCGCGUA | 24.9 | 32.5 | – | – | –
AAGCCCAGGACGGCCGCCACUGUAAAAUGGUGGUUCGCCUGUAAGAACAUGAGGAUCACCCAUGUCAGGACCGGGUCCACGAGUU | – | – | – | – | apparent Kd (designed as: OFF switch for tryptophan, no ligand): 17.6 nM; apparent Kd (ligand present: tryptophan, designed as: OFF switch for tryptophan): 27.1 nM
GGCGAUCAGUGAGGAUAUUCCGCGCAAAUACUAGAAGAAGGCACGUAUCAAGGGUUCAGAACAUGAGGAUCACCCAUGUCAAGC | – | – | 14 | 10.1 | –
GUACAUUUUGCAGGAUAUGUUCAAUACAUGAGGAUCACCCAUGUUCCCUGCUCGGGUCGAGCAUAACAGAAGGGCACUAUAUGU | – | – | 28.9 | 12.1 | –
GACAUCAUAGGAGGAUAUGUUUUCUAAAGACUGACAGAAGGCCAGAACAGUAAGAACAAAAGACAUGAGGAUCACCCAUGUGUU | – | – | 16.6 | 9.36 | –
CUUGGAAGACAGAAGGGCAUCCACCCGGGACCAGCAGGAUAUGUCAACGGUAGCCGAAAACAUGAGGAUCACCCAUGUCAGAAG | – | – | 75.8 | 30.1 | –
AUUCGGUCAGGAUAUAGCGCACGCCGACGAACAUGUGGCGGCUAGAAGGGACAUGAGGAUCACCCAUGUCGGGC | 8.41 | 10.7 | – | – | –
GACACCGGUAUGGAGGAUAUGGGAGACAGUACAUGAGGAUCACCCAUGUCGUUAAGAAGAUAUCACCAGAAGGCCACUCGGUCGAG | – | – | 13.5 | 9.63 | –
GGUUAACAUGAGGAUCACCCAUGUCUUGAUACCAGUCGUUAUCUUGACCCUUGGCAGCAAGAUGACCGUUAGCAGCCGUCUUCUC | – | – | – | – | apparent Kd [5]: 13.2 nM; apparent Kd [6]: 19.5 nM
GCGUUGGCCACGGCCGCCACUCAGGUACCGCGCGUAGUGAACUUACAUGAGGAUCACCCAUGUCUGAGGACCGGGUGGCCGCCAC | – | – | – | – | apparent Kd [7]: 37.3 nM; apparent Kd [8]: 46.2 nM
AGUUUUAUCGUGUAGGAUAUGGGAUAAUCAACAUGAGGAUCACCCAUGUCAUGAGUGACAAGCGACCAGAAGGACACCAAUACAAC | – | – | 400 | 55.8 | –
UUCUCACAUGAGGAUCACCCAUGUCUAAGGAGUACAGGAUAUGUGCCGUGAUUUUCGAGUACAGAAGGGUACAAUU | – | – | 273 | 33.6 | –
CCAGGACAUGAGGAUCACCCAUGUACGGUCAGCGAAGGAUAUAUUGCGUGGCGAGUGCUGAUAGAAGGUCGUAAAC | – | – | 15 | 10.9 | –
ACGAACAUGAGGAUCACCCAUGUUGUUUCUAAGACUCGGUCAAGAAGGUGUCGUUACGAGUCGAACAAGGAUAUUGAUCCGAAC | – | – | 28.6 | 20.6 | –
CACAAGUCGUAGGAUAUCACCACAAAUAGCUGCUGAGAAGGACGGACAUGAGGAUCACCCAUGUGUUCCGCAAU | 14.8 | 23.8 | – | – | –
GGAAGUCAAGGAUAUACAUGAGGAUCACCCAUGUCAGGUGCCAAUUAUGUUCUAUAGUGUAGAAGGUGACAAUG | 112 | 183 | – | – | –
CGGAAACAAGUAGGAUAUCACUUGAAUGUACAUGAGGAUCACCCAUGUUCCUUACGGCCGCGUUUUGAGAAGGACUAUUCAAAA | 17.6 | 15 | – | – | –
GUUUUGGUACGAGGAUAUAAUGCCCUUGGAGAGUUAGAAGGCGUACGGGCUGUCCAUUAGAUACAUGAGGAUCACCCAUGUGAG | 14.7 | 12.2 | – | – | –
CUUCAGGCGGAGGAUAUCUUACAGUUAUCGUACAGAGAAGGCCGCACAUGAGGAUCACCCAUGUCAGGCGACUU | 29.8 | 162 | – | – | –
ACGAGGUACACAGGAUAUGCAAACAUGAGGAUCACCCAUGUGUUCGCCAAUAUCGUGAAUGUGUCGCAGAAGGGUGGUAGUCUA | – | – | 12.3 | 9.83 | –
GGACCAAGGAGGGAGGAUAUCACAUACAAAACAUGAGGAUCACCCAUGUAGAAGAGACAAGAUACAGAGAAGGCCCAGAAAUAAAA | – | – | 14 | 9.27 | –

Sequence | apparent Kd [1] [nM] | apparent Kd [2] [nM] | apparent Kd [3] [nM] | apparent Kd [4] [nM] | further results
AGGAAACAUGAGGAUCACCCAUGUGAGGAUAUACAAAAGAGCGAAAGAAGAAAUUAAUGUAGAAGGCACGUCAA | 15.1 | 13.3 | – | – | –
CGGUCACAUGAGGAUCACCCAUGUAAGGAUAUAGAUGUCUGUGUCAACCGACGGGCUUCUAGAAGGUACGGAUG | 18.6 | 18.1 | – | – | –
CAAAGGAACCAGAAGGCCAUAGGUAAAAUAGUUGGAGGAUAUGGGCACAUGAGGAUCACCCAUGUUCACUGUAAUCAGGAAUAG | – | – | 102 | 35.3 | –
ACUUGACAUGAGGAUCACCCAUGUGAUCCGUCAUUAGGAUAUCGAAGGUAUAUCACGCCUCGAGAAGGAAUAGCGG | – | – | 361 | 65.5 | –
GAUGCAACGCAGAAGGUAACCCAAUUAGGAGAUCUACAUGAGGAUCACCCAUGUAUUUGGAAAAUUAAGGAUAUGCCGAGGAUC | 14.7 | 19.5 | – | – | –
UAGCAUAGUACGGCCGCCACUCCUGGUUCCCGGCCGUGUGUAAGACAUGAGGAUCACCCAUGUAGGAGGACCGGGUAUCGCUUGC | – | – | – | – | apparent Kd [7]: 14 nM; apparent Kd [8]: 15.2 nM
UGCCCAAACAUGAGGAUCACCCAUGUUGUGACCUCGGGAGCCAGAAGGGUAUUAAACAAGUCGGUACAGGAUAUGGUCUAGUAA | 343 | 214 | – | – | –
UUAGGUGCAGGAUAUACAAGACUUAGUAGGAUACCAGACCUACAUGAGGAUCACCCAUGUAGAAGGGCAAUGCA | 20.6 | 16.9 | – | – | –
GGCGUGUACACAGGAUAUGAUACAUGAGGAUCACCCAUGUUCGCGCUGGAUCUACGUGAGAACGAUCAGAAGGGUGCUGCAGGG | – | – | 398 | 229 | –
AAGGAACAUGAGGAUCACCCAUGUGCUUGCCAGCAAGGAUAUGGUUGUGACAUCUAUAUGCCAGAAGGUGCCGGAC | – | – | 286 | 85.6 | –
CCGGAAUUGCAGGAUAUACGCAAACCACAUGCUGUAGAAGGGCAAACAUGAGGAUCACCCAUGUGGUCGAGCAG | 13.4 | 17.9 | – | – | –
AAUCCUAAUGUCAGGAUAUUGCAGAAGCCAGAACACAAGAAGGGACAUGAGGAUCACCCAUGUAUAGUCACAUA | 22.4 | 59.1 | – | – | –
ACAUGAGGAUCACCCAUGUCUACGAAGGUCGAAAUUAAUACCAGAAGGCGCGUCGACUAAGAGUGCGAGGAUAUGGUGUGUCGA | – | – | 52 | 9.96 | –
GGGAUGUUAGGAUAUGCUGGUUAAAAGAGAUUAAUACUCUAGCAGAAGGAACAUGAGGAUCACCCAUGUAGACA | 10.6 | 26.4 | – | – | –
CCAGCUCUAUAGGAUAUUCUUGAUGAAGACACGGAAGAAGGAUAGACAUGAGGAUCACCCAUGUCCUUACAUGU | 19.4 | 17.3 | – | – | –
UUCUUGUCAGGAUAUGGCCCAGAGUCUAAGGCACCGAACGGCCAGAAGGGACAUGAGGAUCACCCAUGUAUCCU | 16.3 | 82.8 | – | – | –
CUGAAGUCUGACCCUCGAAACAUGAGGAUCACCCAUGUAGUCAGAAGGCGAUUGUGAGCAGGAAUCGAGGAUAUGAACUAGUUU | 7.72 | 10 | – | – | –
UCGCUGUAAGGAUAUACUCCGUUACUGUGUUAUAACGGACCGUAGAAGGUACAUGAGGAUCACCCAUGUGAAGU | 11.1 | 17.8 | – | – | –
UACUUUGUAUGCAAGGAUAUCCAGGAUUCUACAUGAGGAUCACCCAUGUCAAAUACUAUGCAACGGGAGAAGGUGCAUAACAUCAU | – | – | 16.5 | 12.2 | –
CCCAGAUGCUAGAAGGCCUACAUGAGGAUCACCCAUGUAUCCGCUAUCCACACACGCAGGCGGCAGGAGGAUAUAGACGAAGGA | – | – | 8.84 | 6.63 | –
GAGGCGAAGGAGAAGGCCGCCAGUAAAGGUGACCGUAACAUGAGGAUCACCCAUGUGGAAUAAACGGAGGAUAUCCCUUCUCAG | 19 | 21.8 | – | – | –
CACUACAUGAGGAUCACCCAUGUAUACUGACGAGGACCGGUACGGCCGCCACUCGAACCGAAACCGACUUCAUUCUGUGUACCAU | – | – | – | – | apparent Kd [7]: 15.4 nM; apparent Kd [8]: 16.2 nM
CGAUACAAAUAAAGCGUUCGUCCGCCAGAUACCAGAUUCAUUUCCAUCCCUUGGCAGCUGUCGACAUGAGGAUCACCCAUGUUUG | – | – | – | – | apparent Kd (designed as: OFF switch for theophylline, no ligand): 18.3 nM; apparent Kd (ligand present: theophylline, designed as: OFF switch for theophylline): 20.9 nM
AGGGAACAUGAGGAUCACCCAUGUGCCGAUACCAGUGAUUUUCAGCACCCUUGGCAGCGGAACCUUUGUUAUAUUAUUCUUAGGG | – | – | – | – | apparent Kd [5]: 36.7 nM; apparent Kd [6]: 28.2 nM
CUCUAACAAGGAUAUACAUGUCCCAGGAUCCUAUAGGCUUUACAUGAGGAUCACCCAUGUAGAAGGUGUAUUAC | 18.7 | 16.4 | – | – | –
CGUAAUAACUCACAGGAUAUGCGAGAGGAGACAUGAGGAUCACCCAUGUGACCAUGAAUAUUCCUGCAGAAGGGUGAUAAAUCAUU | – | – | 13 | 18 | –
AAAUCAAAGCAGAAGGAACAAUAAGCAUAAAGGUUAGGAUAUGCGUCAACGCAAAGUACAUGAGGAUCACCCAUGUUUAUAAGC | – | – | 7.37 | 6.77 | –
